# This is a sample that favours compounds with a hit; in the whole collection about 4.6% have one here.
# NLRP3 yeast inh – blocks the NALP3 inflammasome reconstituted in yeast | Yeast reconstituted NLRP3/ASC/caspase-1, beta-gal luminescence, 24 h | inhibition, % at 10 µM | 0.39% of 330,000 active;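 active means inhibition of 50% or more; inactive means inhibition below 50%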
# DSG3 Ab inh – human desmoglein-3 autoantibody binding inhibition. binding (percent of control), % at 10 µM. 0.48% of 310,000 active. AID 588358. P32926. DSG3-coupled beads, scFv-anti-DSG3-GFP binding, flow cytometry; active compounds read low;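 active means binding more than 3 SD below its plate's average and above zero; inconclusive means below that plate limit but binding exactly zero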;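 further: hits lower antibody fragment binding to DSG3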
# PolyA inhibitor – blocks polyadenylation in yeast reporter cells | S. cerevisiae SKY197-pL101 polyadenylation reporter, beta-gal luminescence; efflux-impaired pdr1/pdr3 knockout yeast; score 100 = 6 SD above DMSO | activity score, % at 12 µM | AID 1875 | 0.02% of 300,000 active;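 active means lowest replicate activity score at least 50, where 100 means six control SD above control mean; inconclusive means lowest score under 50 but half or more replicates reach 50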;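 further: yeast exposed to compound for 9 h at 30 °C; higher score means more reporter readthrough which indicates perturbed polyadenylation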
# ALR H2O2 inh – blocks human ALR sulfhydryl oxidase activity | 3.8% of 290,000 active | purified ALR, DTT oxidation, H2O2 HRP-luminol luminescence | P55789 | inhibition, % (test concentration not listed);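 active means mean replicate inhibition above about 79%, with every replicate also reaching it, limit read from the data; inconclusive means only one of the two criteria met; inactive means mean below limit and not every replicate reaching it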
# Arr AP2 block – inhibitors of human beta-arrestin and AP2 interaction; AID 504490; inhibition, % at 10 µM; FITC-arrestin peptide / GST-AP2 beads, flow cytometry; AP2 beta2 appendage carries R879A mutation; 0.31% of 340,000 active;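 active means inhibition above a set limit, near 3 SD of compounds lacking own fluorescence, cut at about 54% in these data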
#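 System: GST-AP2 R879A glutathione beads; medium: PBS, Tween 20 0.05%, BSA 0.1%; reagent: fluorescein-tagged arrestin peptide at 50 nM final; schedule: pre-incubation 12 min, peptide binding 1 h, room temperature; detection: flow cytometry, FL1 (488/535 nm); read-out: inhibition as reduced fluorescein signal on beads, percent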
# NALP1 inh – NALP1 inhibition; S. cerevisiae NALP1/ASC/caspase-1 growth, X-gal OD620, 72 h; inhibition, % at 10 µM; 0.61% of 280,000 active; AID 2071; in the data active means inhibition mostly above about 24%, no sharp cut-off; inactive means mostly below about 32%
# Hits are given with their value; i = inactive; ? = inconclusive; nt = no result shown.
SMILES,NLRP3 yeast inh,DSG3 Ab inh,PolyA inhibitor,ALR H2O2 inh,Arr AP2 block,NALP1 inh
O=C(CSc1nc2ccccc2s1)NNC(=O)Nc1ccc(Cl)c(Cl)c1,i,i,i,i,i,i
COc1ccccc1C(=O)Nc1ccnn1C1CCN(C2CCCCC2)CC1,nt,i,nt,nt,nt,nt
c1cc(CNC23CC4CC(CC(C4)C2)C3)ccn1,i,i,i,i,i,27
CCCC(c1nnnn1CC1CCCO1)N1CCN(c2ccccc2)CC1 (stereo not given),i,i,i,98,i,i
COc1cccc(/C=N/NC(=O)CNC(=O)C(c2ccccc2)c2ccccc2)c1O,i,i,i,nt,i,i
c1ccc2c(c1)Nc1ccncc1S2,i,i,i,96,i,i
Cc1ccc(CCN2CC(C(=O)NC3CCC(C)CC3)CC2=O)cc1 (stereo not given),nt,i,nt,nt,nt,nt
Nn1c(Cc2ccccc2)n[nH]c1=S,i,i,i,95,i,i
COc1cccc(-c2noc(Cn3nc(C)c([N+](=O)[O-])c3C)n2)c1,i,i,i,92.4,i,i
Nc1nonc1NC(=O)CSc1nc2ccccc2s1,i,i,i,98,i,i
CC(OC(=O)Cn1nnc2ccccc21)C(=O)NC1CCCC1 (stereo not given),i,nt,i,i,i,i
Cc1cccc(C(=O)Nc2nnc(S(=O)(=O)N3CCC(C)CC3)s2)c1,i,i,i,i,i,40
C[C@@H]1CN([C@@H](C)CO)C(=O)CCCn2nncc2CO[C@H]1CN(C)C(=O)C1CC1,nt,i,nt,nt,nt,nt
Cc1ccc(N2C(=O)c3ccccc3NC2c2ccccc2O)cc1 (stereo not given),i,i,i,i,i,i
CCN(CC)CCNS(=O)(=O)c1ccc(C(=O)NN)cc1,i,i,i,98.1,i,i
O=C(COC(=O)CN1C(=O)C2CC=CCC2C1=O)Nc1cccc([N+](=O)[O-])c1 (stereo not given),nt,i,nt,nt,nt,nt
COc1ccc(NC(=O)CC2C(=O)Nc3ccccc3N2CC(=O)N2CCCC2)cc1 (stereo not given),i,i,nt,98,i,nt
COc1ccc(C(C)=O)cc1COC(=O)C1CCN(C(=O)c2ccc(Cl)cc2)CC1,i,nt,nt,i,i,nt
COCCn1c(SCC(=O)c2cc(C)n(C)c2C)nc2ccccc2c1=O,i,i,i,99,i,i
CC(=O)N1CCN(c2ccc(NCc3ccc(Br)o3)cc2)CC1,i,i,nt,99,i,nt
Cc1csc(NC(=O)CCC(=O)N(CC(=O)NC2CCCC2)Cc2ccccc2)n1,i,nt,i,i,i,i
O=C(CN(C(=O)c1csnn1)c1ccccc1C(F)(F)F)NC1CCCCC1,i,i,i,i,i,i
CN1C(=O)NC(c2ccc(Cl)cc2)C2=C1CC(C)(C)CC2=O (stereo not given),i,i,i,94.5,i,i
S=c1[nH]c2ccc(Cl)cc2[nH]1,i,i,i,i,i,i
COc1ccc(N2CCN(CCCNC(=O)C3CCCN(S(=O)(=O)c4c(C)n[nH]c4C)C3)CC2)cc1 (stereo not given),i,i,i,i,i,i
SMILES,NLRP3 yeast inh,DSG3 Ab inh,PolyA inhibitor,ALR H2O2 inh,Arr AP2 block,NALP1 inh
N#CC1=C(N)Oc2n[nH]c(-c3ccccc3)c2C1c1cccnc1 (stereo not given),i,nt,i,i,i,i
O=c1[nH]c(/C=C/c2ccc(Cl)cc2Cl)c([N+](=O)[O-])c(=O)[nH]1,i,i,i,97.0,i,i
COc1ccc(NC(=O)N(C)C[C@H]2OCCCC[C@@H](C)Oc3ccc(NC(=O)c4ccccc4)cc3C(=O)N([C@H](C)CO)C[C@@H]2C)cc1,nt,i,nt,nt,nt,nt
COc1ccc(C(=O)c2ccc(Cl)c([N+](=O)[O-])c2)cc1,i,i,i,96.7,i,i
O=C(OCC(=O)N1CCN(C(=O)c2ccco2)CC1)c1cc(-c2ccco2)nc2ccccc12,i,i,i,93,i,i
O=C(CN(C1CCCCC1)S(=O)(=O)c1ccccc1)N1CCCC1,i,i,i,i,i,i
O=C(NCc1ccc2c(c1)OCO2)C1CCC(CNS(=O)(=O)c2ccc(Cl)cc2)CC1 (stereo not given),i,i,i,i,i,i
CC(C)C(NC(=O)c1ccc(F)cc1)C(=O)NC1(C)CCS(=O)(=O)C1 (stereo not given),i,nt,nt,i,i,nt
O=C(c1ccccc1F)N1CCN(S(=O)(=O)c2ccc(S(=O)(=O)N3CCCCC3)cc2)CC1,i,i,nt,i,i,i
C=CCn1c(C(C)NC(=O)c2ccc(C)cc2)n[nH]c1=S (stereo not given),i,i,i,95.4,i,i
Cc1nnc(SCc2nc3sc4c(c3c(=O)[nH]2)CCCC4)[nH]c1=O,i,nt,i,98,i,i
CCC(C)Nc1nc2c(c(=O)[nH]c(=O)n2C)n1CCOc1ccccc1 (stereo not given),i,i,i,98,i,i
Nc1cc(=O)nc(SCC(=O)Nc2ccccc2)n1-c1ccccc1,i,i,i,i,i,i
CC(C)CNC(=O)c1ccccc1NC(=O)c1ccc(CSc2ccccc2)cc1,i,i,i,i,i,i
Cc1cc(C(=O)N/N=C/c2c(C)[nH]c3ccccc23)n[nH]1,i,i,i,nt,i,nt
CC(=O)NC1C(=O)N=C(SCC(=O)Nc2ccc(C(F)(F)F)cc2Cl)NC1=O (stereo not given),i,i,i,98.5,i,i
N#CCC(=O)Nc1ccc(C(=O)Nc2cccc(S(=O)(=O)N3CCCC3)c2)cc1,nt,i,nt,nt,nt,nt
CCOC(=O)C1CCCN(Cc2c(F)cccc2Cl)C1 (stereo not given),i,i,i,98.5,i,i
COc1ccc(NC(=O)CSc2c3c(nc4cc(Cl)ccc24)CCCC3)cc1OC,i,i,i,99,i,i
CC(=O)c1ccc(-c2ccc(C(=O)NC3CCCCCC3)o2)cc1,i,i,i,98,i,i
O=C1c2ccccc2C(=O)N1Cc1nn2c(-c3ccc(Cl)cc3)nnc2s1,i,59,i,i,i,i
COc1ccc(NC(NC(=O)c2cccnc2)C(Cl)(Cl)Cl)cc1 (stereo not given),i,nt,i,99,nt,i
CCN(CC)C1CCCCC1NS(=O)(=O)c1ccc(Cl)cc1 (stereo not given),i,i,i,i,i,i
CCC(C)NC(=O)Cn1c(COc2ccc(Cl)cc2Cl)nc2ccccc21 (stereo not given),i,-1.1,i,i,i,i
CCN(CC)CCCNC(=O)c1cn(CCOC)c(=O)c2c1c1ccccc1n2C,i,i,nt,i,i,30.6
Cc1ccc(-n2nc(-c3ccco3)cc2C(=O)O)c(C)c1,nt,59.6,i,nt,i,i
COc1cc(-c2nc3ccccc3s2)ccc1O,i,i,i,i,i,i
Cc1cc(C)c(C(=O)NCCCN2CCOCC2)c(C)c1,i,i,i,i,i,i
